Measured values as given in ChEMBL document CHEMBL1140906, “Examination of the biological role of the alpha(2-->6)-linked sialic acid in gangliosides binding to the myelin-associated glycoprotein (MAG)” (J Med Chem, 2009).

Biological target: T1, Myelin-associated glycoprotein (Homo sapiens, UniProt P20916)
T1 sequence (P20916 whole entry): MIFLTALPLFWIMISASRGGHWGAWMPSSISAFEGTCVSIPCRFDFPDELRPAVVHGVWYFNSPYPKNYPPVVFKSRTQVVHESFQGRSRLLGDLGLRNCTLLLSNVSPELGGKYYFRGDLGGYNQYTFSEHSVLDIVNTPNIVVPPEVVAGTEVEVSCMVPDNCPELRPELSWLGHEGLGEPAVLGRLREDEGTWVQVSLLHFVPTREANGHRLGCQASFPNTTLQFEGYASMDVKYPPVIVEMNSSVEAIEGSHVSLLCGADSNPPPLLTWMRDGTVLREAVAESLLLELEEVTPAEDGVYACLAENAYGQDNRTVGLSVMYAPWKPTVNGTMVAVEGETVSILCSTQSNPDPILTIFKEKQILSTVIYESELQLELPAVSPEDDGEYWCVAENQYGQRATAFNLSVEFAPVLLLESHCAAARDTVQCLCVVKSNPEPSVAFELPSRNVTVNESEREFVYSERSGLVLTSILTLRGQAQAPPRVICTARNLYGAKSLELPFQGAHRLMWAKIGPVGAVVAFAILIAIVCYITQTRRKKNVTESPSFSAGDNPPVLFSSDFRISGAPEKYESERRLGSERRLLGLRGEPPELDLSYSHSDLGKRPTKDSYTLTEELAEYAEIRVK
Assay: Binding affinity to human IgG Fc-domain tagged MAG N-terminal domain expressed in CHO cells by surface plasmon resonance
Procedure, shortened: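 Fc-MAGd1-3 (three N-terminal MAG domains fused to human IgG Fc, CHO-expressed, protein A-purified) captured on an immobilized anti-human IgG Fc antibody on CM5 chip; reference surface prepared in parallel.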

Point of comparison: `CC(=O)N[C@H]1[C@H]([C@@H](O)[C@H](O)CNC(=O)c2ccc(Cl)cc2)O[C@@](O[C@H]2[C@@H](O)[C@@H](CO)O[C@@H](O[C@@H]3CCO[C@H](COCc4ccc(-c5ccccc5)cc4)[C@@H]3O)[C@@H]2O)(C(=O)O)C[C@@H]1O`, Kd 2.83 µM. Against it:
- CC(=O)N[C@H]1[C@H]([C@@H](O)[C@H](O)CNC(=O)c2ccccc2)O[C@@](O[C@H]2[C@@H](O)[C@@H](CO)O[C@@H](O[C@@H]3CCO[C@H](COCc4ccc(-c5ccccc5)cc4)[C@@H]3O)[C@@H]2O)(C(=O)O)C[C@@H]1O — 1.8-fold higher, 5 µM
- CC(=O)N[C@H]1[C@H]([C@@H](O)[C@H](O)CNC(=O)c2ccccc2)O[C@@](O[C@H]2[C@@H](O)[C@@H](CO)O[C@@H](O[C@H]3[C@@H](O)[C@@H](CO)O[C@@H](OCC[Si](C)(C)C)[C@@H]3O)[C@@H]2O)(C(=O)O)C[C@@H]1O — 12-fold higher, 32.6 µM

Biological target: T2, Myelin-associated glycoprotein (Homo sapiens) (UniProt P20916)
T2 sequence (whole entry): T1 sequence (P20916 whole entry)
Assay: Inhibition of human IgG Fc-domain tagged MAG N-terminal domain expressed in CHO cells assessed as relative inhibition potency by hapten inhibition assay relative to (2R,4S,5R,6R)-5-acetamido-2-(((2R,3R,4R,5R,6R)-5-acetamido-4-((2R,3R,4S,5S,6R)-4-((2S,4S,5R)-5-acetamido-2-carboxy-4-hydroxy-6-((1S,2S)-1,2,3-trihydroxypropyl)tetrahydro-2H-pyran-2-yloxy)-3,5-dihydroxy-6-(hydroxymethyl)tetrahydro-2H-pyran-2-yloxy)-3-hydroxy-6-(2-(trimethylsilyl)ethoxy)tetrahydro-2H-pyran-2-yl)methoxy)-4-hydroxy-6-((1S,2R)-1,2,3-trihydroxypropyl)tetrahydro-2H-pyran-2-carboxylic acid
Type: cell-based
Procedure, shortened: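 Hapten inhibition: oligosaccharide added to wells with immobilized Neu5Ac, then Fc-MAGd1-3 precomplexed with alkaline phosphatase-labelled anti-Fc antibody; overnight at 4 °C, washed, bound MAG read by initial rate of fluorescein release from fluorescein diphosphate. IC50 from at least eight concentrations, at least three independent titrations; rIP calculated against the reference compound included in each test.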

Point of comparison: `CC(=O)N[C@H]1[C@H](OCC[Si](C)(C)C)O[C@H](CO)[C@H](O)[C@@H]1O[C@@H]1O[C@H](CO)[C@H](O)[C@H](O[C@]2(C(=O)O)C[C@H](O)[C@@H](NC(C)=O)[C@H]([C@@H](O)[C@H](O)CO)O2)[C@H]1O`, Ratio IC50 0.26. Against it:
- CC(=O)N[C@H]1[C@H](OCC[Si](C)(C)C)O[C@H](CO[C@@H](Cc2ccccc2)C(=O)O)[C@H](O)[C@@H]1O[C@@H]1O[C@H](CO)[C@H](O)[C@H](O[C@]2(C(=O)O)C[C@H](O)[C@@H](NC(C)=O)[C@H]([C@@H](O)[C@H](O)CO)O2)[C@H]1O — higher, 0.4
- CC(=O)N[C@H]1[C@H]([C@@H](O)[C@H](O)CO)O[C@@](O[C@H]2[C@@H](O)[C@@H](CO)O[C@@H](O[C@@H]3CCO[C@H](COCc4ccccc4)[C@@H]3O)[C@@H]2O)(C(=O)O)C[C@@H]1O — higher, 0.59
- CC(=O)N[C@H]1[C@H]([C@@H](O)[C@H](O)CNC(=O)c2ccc(Cl)cc2)O[C@@](O[C@H]2[C@@H](O)[C@@H](CO)O[C@@H](O[C@@H]3CCO[C@H](COCc4ccc(-c5ccccc5)cc4)[C@@H]3O)[C@@H]2O)(C(=O)O)C[C@@H]1O — higher, 377
- CC(=O)N[C@H]1[C@H]([C@@H](O)[C@H](O)CO)O[C@@](O[C@H]2[C@@H](O)[C@@H](CO)O[C@@H](O[C@@H]3CCO[C@H](CO)[C@@H]3O)[C@@H]2O)(C(=O)O)C[C@@H]1O — higher, 0.76
- CC(=O)N[C@H]1[C@H]([C@@H](O)[C@H](O)CO)O[C@@](OC[C@H]2O[C@@H](OCC[Si](C)(C)C)[C@H](O)[C@@H](O[C@@H]3O[C@H](CO)[C@H](O)[C@H](O[C@]4(C(=O)O)C[C@H](O)[C@@H](NC(C)=O)[C@H]([C@@H](O)[C@H](O)CO)O4)[C@H]3O)[C@H]2O)(C(=O)O)C[C@@H]1O — higher, 0.3
- CC(=O)N[C@H]1[C@H]([C@@H](O)[C@H](O)CNC(=O)c2ccccc2)O[C@@](O[C@H]2[C@@H](O)[C@@H](CO)O[C@@H](O[C@@H]3CCO[C@H](COCc4ccc(-c5ccccc5)cc4)[C@@H]3O)[C@@H]2O)(C(=O)O)C[C@@H]1O — higher, 314
- CC(=O)N[C@H]1[C@H]([C@@H](O)[C@H](O)CNC(=O)c2ccccc2)O[C@@](O[C@H]2[C@@H](O)[C@@H](CO)O[C@@H](O[C@H]3[C@@H](O)[C@@H](CO)O[C@@H](OCC[Si](C)(C)C)[C@@H]3O)[C@@H]2O)(C(=O)O)C[C@@H]1O — higher, 61.5
- CC(=O)N[C@H]1[C@H](OCC[Si](C)(C)C)O[C@H](CO[C@H](C)C(=O)O)[C@H](O)[C@@H]1O[C@@H]1O[C@H](CO)[C@H](O)[C@H](O[C@]2(C(=O)O)C[C@H](O)[C@@H](NC(C)=O)[C@H]([C@@H](O)[C@H](O)CO)O2)[C@H]1O — lower, 0.17
- CC(=O)N[C@H]1[C@H]([C@@H](O)[C@H](O)CO)O[C@@](O[C@H]2[C@@H](O)[C@@H](CO)O[C@@H](O[C@H]3[C@@H](O)[C@@H](CO)O[C@@H](OCC[Si](C)(C)C)[C@@H]3O)[C@@H]2O)(C(=O)O)C[C@@H]1O — higher, 0.3
- CC(=O)N[C@H]1[C@H]([C@@H](O)[C@H](O)CO)O[C@@](O[C@H]2[C@@H](O)[C@@H](CO)O[C@@H](O[C@@H]3CCO[C@H](CO[C@H](C)C(=O)O)[C@@H]3O)[C@@H]2O)(C(=O)O)C[C@@H]1O — higher, 0.98
- CC(=O)N[C@H]1[C@H]([C@@H](O)[C@H](O)CO)O[C@@](O[C@H]2[C@@H](O)[C@@H](CO)O[C@@H](O[C@@H]3CCO[C@H](CO[C@@H](C)C(=O)O)[C@@H]3O)[C@@H]2O)(C(=O)O)C[C@@H]1O — higher, 1.24
- CC(=O)N[C@H]1[C@H]([C@@H](O)[C@H](O)CO)O[C@@](O[C@H]2[C@@H](O)[C@@H](CO)O[C@@H](O[C@@H]3CCO[C@H](CO[C@@H](Cc4ccccc4)C(=O)O)[C@@H]3O)[C@@H]2O)(C(=O)O)C[C@@H]1O — higher, 0.4
- CC(=O)N[C@H]1[C@H]([C@@H](O)[C@H](O)CO)O[C@@](O[C@H]2[C@@H](O)[C@@H](CO)O[C@@H](O[C@@H]3CCO[C@H](COCc4ccc(-c5ccccc5)cc4)[C@@H]3O)[C@@H]2O)(C(=O)O)C[C@@H]1O — higher, 1.25
- CC(=O)N[C@H]1[C@H](OCC[Si](C)(C)C)O[C@H](CO[C@@H](C)C(=O)O)[C@H](O)[C@@H]1O[C@@H]1O[C@H](CO)[C@H](O)[C@H](O[C@]2(C(=O)O)C[C@H](O)[C@@H](NC(C)=O)[C@H]([C@@H](O)[C@H](O)CO)O2)[C@H]1O — higher, 0.31
